Results from different studies.
Lines come from different studies, so protocols differ.
Target: Serine/threonine-protein kinase STK11 (STK11, Homo sapiens, UniProt Q15831)
Residues used in one study (Q15831 1-433): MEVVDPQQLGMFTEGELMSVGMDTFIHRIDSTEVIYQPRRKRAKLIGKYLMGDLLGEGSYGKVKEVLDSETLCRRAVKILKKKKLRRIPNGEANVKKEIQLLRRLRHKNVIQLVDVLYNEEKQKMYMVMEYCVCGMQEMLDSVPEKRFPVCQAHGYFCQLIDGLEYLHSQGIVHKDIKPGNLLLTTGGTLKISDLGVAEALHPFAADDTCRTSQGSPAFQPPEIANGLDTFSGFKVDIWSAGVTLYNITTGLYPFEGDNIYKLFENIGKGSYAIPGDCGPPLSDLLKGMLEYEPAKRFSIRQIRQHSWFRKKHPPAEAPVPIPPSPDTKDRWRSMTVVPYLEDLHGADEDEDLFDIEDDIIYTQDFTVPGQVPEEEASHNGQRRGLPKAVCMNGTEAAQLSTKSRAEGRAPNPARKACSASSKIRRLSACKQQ

The activity vs control of `FC(F)(F)Oc1cccc(-c2cnc3ccc(-c4ccncc4)nn23)c1` is reported as 106% (enzyme activity, inhibitor, radiometric; 5 µM).
`COc1cc2ncnc(Nc3ccc(F)c(Cl)c3)c2cc1OCCCN1CCOCC1` has a remaining signal of 106% (cell-free assay; 0.5 µM).
For `CCN(CC)c1ccc(C2=NNC(=O)CC2C)cc1[N+](=O)[O-]` (stereo not shown), the remaining activity was 91% (enzyme activity, inhibitor; 10 µM).
For `Cc1ccc(NC(=O)c2ccc(CN3CCN(C)CC3)cc2)cc1Nc1nc(-c2cccnc2)cs1`, the remaining signal was 102% (cell-free assay; 0.5 µM).
For `CC(=O)N1CCC(c2ccc(C(=O)NC3=NCCN3)cc2C(F)(F)F)CC1`, the remaining binding was 71% (cell-free assay, competition with immobilised ligand; 1 µM).
The remaining activity of `O=C(Nc1cnn(-c2csc(C(=O)NC3COC3)c2)c1)Nc1c(F)cccc1Cl` is reported as 94.7% (enzyme activity, inhibitor; 5 µM).
`COc1cc(/C=C/C(=O)CC(=O)/C=C/c2ccc(O)c(OC)c2)ccc1O` has an activity vs control of 95% (enzyme activity, inhibitor; 1 µM).
The remaining binding of `CCCCN(CCCC)C(=O)CN1C[C@@H](c2cc(OC)c3c(c2)OCO3)[C@H](C(=O)O)[C@H]1CC(C)(C)CCC` is reported as 82.2% (cell-free assay, competition with immobilised ligand; 1 µM).
With `COc1cc(Cl)c(C(=O)N[C@@H](CN[C@H]2CC[C@@H](N)CC2)Cc2ccc(C#N)cc2)cc1-c1ccc(CN[C@H](C)c2ccc(C)cc2)o1` the remaining activity was 101% (enzyme activity, inhibitor; 1 µM).
With `Cc1ccc(Nc2nccc(N(C)c3ccc4c(C)n(C)nc4c3)n2)cc1S(N)(=O)=O` the inhibition was -2% (enzyme activity, inhibitor; 10 µM).
With `O=c1nc(-c2ccccn2)sc2ccccc12` the remaining binding was 79% (binding, competition with immobilised ligand; 1 µM).
The activity vs control of `Cc1ccc(C(=O)NCc2ccsc2)cc1C#Cc1cn(C(C)C)c2ncnc(N)c12` is reported as 94% (enzyme activity, inhibitor; 1 µM).
The remaining activity of `COc1cc(Nc2cnc(C#N)c(O[C@H](C)CN(C)C)n2)ncc1-c1cnn(C)c1` is reported as 64% (enzyme activity, inhibitor, radiometric; 10 µM).
`C[C@@H]1CN(c2cc(-c3nn(C)c4ccc(OC5(C)CC5)cc34)ncn2)C[C@H](C)O1` gave a remaining binding of 94% (cell-free assay, competition with immobilised ligand; 1 µM).
`O=C1Nc2ccc(Cl)cc2C1=Cc1cc(Cl)c(O)c(Cl)c1` gave a remaining signal of 93.1% (cell-free assay; 0.5 µM).
With `Cc1ccc(-n2nc(C(C)(C)C)cc2NC(=O)Nc2ccc(OCCN3CCOCC3)c3ccccc23)cc1` the inhibition was 10% (enzyme activity, inhibitor; 10 µM).
For `CC(C)c1ccc(NC(=O)c2cccs2)c(-c2nc3ccccc3[nH]c2=O)c1`, the activity vs control was 76% (enzyme activity, inhibitor; 1 µM).
With `CCCS(=O)(=O)Nc1ccc(F)c(C(=O)c2c[nH]c3ncc(-c4ccc(Cl)cc4)cc23)c1F` the inhibition was < 10% (enzyme activity, inhibitor; 1 µM).
For `Cn1nc(C(F)(F)F)cc1-c1cnc(N2CCc3cc(S(=O)(=O)Nc4c(F)cc(Cl)cc4F)cc(N4CCCC4=O)c32)nc1`, the remaining binding was 100% (cell-free assay, competition with immobilised ligand; 1 µM).
With `CC(C)(O)[C@H]1CC[C@H](Nc2ccc3ncc(-c4cccc(C(F)(F)F)c4)n3n2)CC1` the remaining activity was 90.5% (enzyme activity, inhibitor; 1 µM).
With `CCN(CC)CCNC(=O)c1c(C)[nH]c(/C=C2\C(=O)Nc3ccc(F)cc32)c1C` the inhibition was 3% (enzyme activity, inhibitor; 10 µM).
The remaining binding of `CS(=O)(=O)c1cc(C2(NC(=O)c3cncc4c3cnn4-c3ccc(F)cc3)CC2)ccn1` is reported as 100% (cell-free assay, competition with immobilised ligand; 1 µM).
`CN1CC(Oc2cnc(C#N)cc2-c2ccn3nc(NC(=O)C4CC4)cc3c2)C1` has an inhibition of -2% (enzyme activity, inhibitor; 1 µM).
`CN(c1ccnc(CNc2nc(Nc3ccc4c(c3)CC(=O)N4)ncc2C(F)(F)F)n1)S(C)(=O)=O` gave a remaining binding of 72% (cell-free assay, competition with immobilised ligand; 1 µM).
`Cn1c(=O)n(-c2ccc(C(C)(C)C#N)cc2)c2c3cc(-c4cnc5ccccc5c4)ccc3ncc21` has a remaining activity of 105% (enzyme activity, inhibitor; 10 µM).
